# Assay results reported in the M2OR odorant receptor database.
# Biological target: T1, UniProt Q8VGX8
# T1 sequence (whole entry): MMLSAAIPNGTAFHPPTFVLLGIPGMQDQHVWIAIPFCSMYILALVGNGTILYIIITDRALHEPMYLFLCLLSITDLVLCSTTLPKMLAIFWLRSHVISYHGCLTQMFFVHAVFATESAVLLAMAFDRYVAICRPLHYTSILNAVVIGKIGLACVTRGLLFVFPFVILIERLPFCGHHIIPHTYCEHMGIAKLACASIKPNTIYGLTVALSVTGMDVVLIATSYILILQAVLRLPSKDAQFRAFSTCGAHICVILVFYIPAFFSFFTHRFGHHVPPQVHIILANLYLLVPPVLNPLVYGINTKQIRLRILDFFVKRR
# Conditions: stereoisomer not certain
# Procedure, shortened: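 Transient luciferase assays in mammalian cell lines were common, though methods varied by source. The values come from published papers and their supplementary material, with extra details from the original authors when needed. Responsive refers to a measured signal the original authors judged statistically different from baseline, and non-responsive (inactive) to the remainder.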
# 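Note: active if original authors judged signal statistically different from baseline.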
row,SMILES,odorant receptor agonist call
1,CCCCCCCCC(=O)O,active
2,CCCCCCCO,inactive
3,c1ccccc1,inactive
4,CCCCCOC(=O)CCCCC,inactive
5,CCCCCC1=C(C)CCC1=O,inactive
6,CC(C)=CCCC(C)=CCO,inactive
7,O=C(c1ccccc1)c1ccccc1,inactive
8,CC(=O)Oc1ccccc1,inactive
9,COc1cc(C(=O)O)ccc1O,inactive
10,CC12CCC(CC1=O)C2(C)C (stereo unspecified),inactive
11,CCCCCCCCCC(=O)[O-].[H+],active
12,CCCCCCC(C)=O,inactive
13,C=CCOC(=O)CCCCCC,inactive
14,CCCCC(=O)CC,inactive
15,CCCC(=O)C(C)=O,inactive
16,CCCCCCCCCCO,inactive
17,O=C1CCOc2ccccc21,inactive
18,CC(C)=CCCC(C)CCO (stereo unspecified),inactive

row,SMILES,odorant receptor agonist call
1,CCCCC(=O)O,inactive
2,CCCCCCCCS,inactive
3,CCC(=O)O,inactive
4,CC(=O)OCC=C(C)C,inactive
5,CCCCC(C)=O,inactive
6,CCCCCC(=O)CC,inactive
7,CCC(=O)C(=O)CC,inactive
8,O=C1Cc2ccccc2O1,inactive
9,CCOC(=O)C(C)C,inactive
10,CCCCCCO,inactive
11,CCCCCC=O,inactive
12,CCCCCCCCCS,inactive
13,CCCCCCCCO,inactive
14,CC(=O)OCc1ccccc1,inactive
15,CCCCOC=O,inactive
16,CCCCCCCCCO,inactive
17,CCCCCCOC(C)=O,inactive
18,CCCCCCCC(C)=O,inactive
